Here are results for eight compounds from ChEMBL document CHEMBL1126115, “Synthesis of a homologous series of ketomethylene arginyl pseudodipeptides and application to low molecular weight hirudin-like thrombin inhibitors” (J Med Chem, 1992).

Starred links: 1 amine or outer side, 2 acyl side, 3 side chain; linkers in the order of their positions; H or OH if unused. Non-standard residues stand in square brackets, D forms with d. Residues, ends and D or L forms follow the SMILES beside them. X1 = NC(N)=NCCCC(N[*:1])C(=O)CCCCC(=O)[*:2]; X2 = O=C(C/C=C/CN[*:1])[*:2]

One may read the Ki as a measure of affinity in units of concentration, obtained from inhibition or displacement. Lower therefore signals higher affinity.

The target of one experiment is Prothrombin (Homo sapiens, UniProt P00734). In words: Compound was evaluated for their ability to inhibit the alpha-thrombin-mediated hydrolysis of the fluorescent substrate Tos-Gly-Pro-Arg-Amc. The gist of the method:
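Human α-thrombin (30 pM) added to start the reaction, 25 °C, 0.1 M Tris-HCl pH 7.8 with 0.1 M NaCl and 0.1% PEG 6000. […] Initial rates of Amc fluorescence read at ex 383/em 455 nm, calibrated against free 7-amino-4-methylcoumarin. Ki obtained by nonlinear fit to a competitive inhibition equation.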
In turn, `CC[C@H](C)[C@H](NC(=O)[C@H](CCC(=O)O)NC(=O)[C@H](CCC(=O)O)NC(=O)[C@H](Cc1ccccc1)NC(=O)[C@H](CC(=O)O)NC(=O)CNC(=O)[C@H](CC(=O)O)NC(=O)[C@H](CC(N)=O)NC(=O)[C@H](Cc1c[nH]cn1)NC(=O)[C@H](CO)NC(=O)[C@H](CCC(N)=O)NC(=O)CCCCC(=O)[C@H](CCCN=C(N)N)NC(=O)[C@@H]1CCCN1C(=O)[C@H](Cc1ccccc1)NC(C)=O)C(=O)N1CCC[C@H]1C(=O)N[C@@H](CCC(=O)O)C(=O)N[C@@H](CCC(=O)O)C(=O)N[C@@H](Cc1ccc(O)cc1)C(=O)N[C@@H](CC(C)C)C(=O)N[C@@H](CCC(N)=O)C(=O)O` had a Ki of 0.14 nM.
On the same count and under the same terms, then `CC[C@H](C)[C@H](NC(=O)[C@@H]1CCCN1C(=O)[C@H](CCC(=O)O)NC(=O)[C@H](Cc1ccccc1)NC(=O)[C@H](CC(=O)O)NC(=O)C/C=C/CNC(=O)C/C=C/CNC(=O)C/C=C/CNC(=O)CCCCC(=O)C(CCCN=C(N)N)NC(=O)[C@@H]1CCCN1C(=O)[C@H](Cc1ccccc1)NC(C)=O)C(=O)N1CCC[C@H]1C(=O)N[C@@H](CC(C)C)C(=O)O` (stereo partly drawn) (Ac-FP[X1][X2][X2][X2]DFEPIPL-OH), with 3.2 nM; and `CC[C@H](C)[C@H](NC(=O)[C@H](CCC(=O)O)NC(=O)[C@H](CCC(=O)O)NC(=O)[C@H](Cc1ccccc1)NC(=O)[C@H](CC(=O)O)NC(=O)CNC(=O)[C@H](CC(=O)O)NC(=O)[C@H](CC(N)=O)NC(=O)[C@H](Cc1c[nH]cn1)NC(=O)[C@H](CO)NC(=O)[C@H](CCC(N)=O)NC(=O)CCCC(=O)[C@H](CCCN=C(N)N)NC(=O)[C@@H]1CCCN1C(=O)[C@H](Cc1ccccc1)NC(C)=O)C(=O)N1CCC[C@H]1C(=O)N[C@@H](CCC(=O)O)C(=O)N[C@@H](CCC(=O)O)C(=O)N[C@@H](Cc1ccc(O)cc1)C(=O)N[C@@H](CC(C)C)C(=O)N[C@@H](CCC(N)=O)C(=O)O`, with 0.56 nM.
Same read-out and setting: the value for `CC[C@H](C)[C@H](NC(=O)[C@@H]1CCCN1C(=O)[C@H](CCC(=O)O)NC(=O)[C@H](Cc1ccccc1)NC(=O)[C@H](CC(=O)O)NC(=O)C/C=C/CNC(=O)C/C=C/CNC(=O)CCCCC(=O)C(CCCN=C(N)N)NC(=O)[C@@H]1CCCN1C(=O)[C@H](Cc1ccccc1)NC(C)=O)C(=O)N1CCC[C@H]1C(=O)N[C@@H](CC(C)C)C(=O)O` (stereo partly drawn) was 3.5 nM; that for `CC[C@H](C)[C@H](NC(=O)[C@@H]1CCCN1C(=O)[C@H](CCC(=O)O)NC(=O)C(Cc1ccccc1)NC(=O)[C@H](CC(=O)O)NC(=O)CNC(=O)[C@H](CC(=O)O)NC(=O)[C@H](CC(N)=O)NC(=O)[C@H](Cc1cnc[nH]1)NC(=O)[C@H](CO)NC(=O)[C@H](CCC(N)=O)NC(=O)[C@@H]1CCCN1C(=O)[C@H](CCCNC(=N)N)N(C)C(=O)[C@@H]1CCCN1C(=O)C(Cc1ccccc1)NC(C)=O)C(=O)N1CCC[C@H]1C(=O)N[C@@H](CC(C)C)C(=O)O` (stereo in doubt) was 2.8 nM; that for `CC[C@H](C)[C@H](NC(=O)[C@@H]1CCCN1C(=O)[C@H](CCC(=O)O)NC(=O)[C@H](Cc1ccccc1)NC(=O)[C@H](CC(=O)O)NC(=O)C/C=C/CNC(=O)CCCCC(=O)[C@H](CCCN=C(N)N)NC(=O)[C@@H]1CCCN1C(=O)[C@H](Cc1ccccc1)NC(C)=O)C(=O)N1CCC[C@H]1C(=O)N[C@@H](CC(C)C)C(=O)O` (HELM PEPTIDE1{[ac].F.P.[NC(N)=NCCC[C@H](N[*:1])C(=O)CCCCC(=O)[*:2]].[O=C(C/C=C/CN[*:1])[*:2]].D.F.E.P.I.P.L}$$$$V2.0) was 300 nM.
Consider `CC[C@H](C)[C@H](NC(=O)[C@H](CCC(=O)O)NC(=O)[C@H](CCC(=O)O)NC(=O)[C@H](Cc1ccccc1)NC(=O)[C@H](CC(=O)O)NC(=O)CNC(=O)[C@H](CC(=O)O)NC(=O)[C@H](CC(N)=O)NC(=O)[C@H](Cc1c[nH]cn1)NC(=O)[C@H](CO)NC(=O)[C@H](CCC(N)=O)NC(=O)CC(=O)[C@H](CCCN=C(N)N)NC(=O)[C@@H]1CCCN1C(=O)[C@H](Cc1ccccc1)NC(C)=O)C(=O)N1CCC[C@H]1C(=O)N[C@@H](CCC(=O)O)C(=O)N[C@@H](CCC(=O)O)C(=O)N[C@@H](Cc1ccc(O)cc1)C(=O)N[C@@H](CC(C)C)C(=O)N[C@@H](CCC(N)=O)C(=O)O`, for which the Ki came to 3.8 nM.

The subject of the next experiment is Rattus norvegicus. The experiment is described as follows: Antithrombotic effect compared to recombinant hirudin in the rat rretiovenous shunt model after intravenous administration. Type of experiment: functional. A digest of the protocol: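 Urethane-anaesthetised rats on a temperature-controlled heating plate; right carotid artery and left jugular vein catheterised and joined by a 2-cm glass capillary (1 mm internal diameter) as thrombogenic surface. Compound or saline given intravenously 5 min before the shunt was opened. Patency followed by capillary temperature rise (thermocouple). ED15 is the dose giving a 15-min prolongation of shunt patency.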
For `CC[C@H](C)[C@H](NC(=O)[C@@H]1CCCN1C(=O)[C@H](CCC(=O)O)NC(=O)[C@H](Cc1ccccc1)NC(=O)[C@H](CC(=O)O)NC(=O)C/C=C/CNC(=O)C/C=C/CNC(=O)CCCCC(=O)[C@H](CCCN=C(N)N)NC(=O)[C@@H]1CCCN1C(=O)[C@@H](Cc1ccccc1)NC(C)=O)C(=O)N1CCC[C@H]1C(=O)N[C@@H](CC(C)C)C(=O)O`, the ED15 worked out at 6.27 mg/kg.
